{"source": "ChEMBL document CHEMBL2040797", "about": "“Synthesis of benzimidazoles bearing oxadiazole nucleus as anticancer agents” (2012)", "format_in_all_cases": "functional", "key": {"[1]": {"tested_on": "NCI-H226", "assay": "Growth inhibition of human NCI-H226 cells at 10 uM after 48 hrs by sulforhodamine B assay", "details": "NCI-H226, 48 h, read-out: GI", "in_short": "(§1)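 NCI one-dose primary screen at 10 (printed mM) across the 60-line panel. Cells in RPMI 1640 with 5% FBS and 2 mM L-glutamine, plated at 5000–40,000 cells/well and incubated 24 h before dosing. Exposure 48 h at 37 °C, 5% CO2. Adherent cells were fixed with cold TCA, suspension cells fixed after settling. SRB stain, absorbance 515 nm. Reported as percent growth of treated cells relative to control.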"}, "[2]": {"tested_on": "NCI-H522", "assay": "Growth inhibition of human NCI-H522 cells at 10 uM after 48 hrs by sulforhodamine B assay", "details": "NCI-H522, 48 h, read-out: GI", "in_short": "as §1"}, "[3]": {"tested_on": "HCC 2998", "assay": "Growth inhibition of human HCC2998 cells at 10 uM after 48 hrs by sulforhodamine B assay", "details": "HCC 2998, 48 h, read-out: GI", "in_short": "as §1"}, "[4]": {"tested_on": "SW-620", "assay": "Growth inhibition of human SW620 cells at 10 uM after 48 hrs by sulforhodamine B assay", "details": "SW-620, 48 h, read-out: GI", "in_short": "(§2)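 NCI-60 single-dose screen. Cells grown in RPMI 1640 with 5% FBS and L-glutamine, plated at 5000–40,000 cells/well by doubling time, and preincubated 24 h at 37 °C, 5% CO2. Compound stocks in DMSO, added at one concentration, then incubated 48 h. Adherent cells fixed with cold TCA (10% final), stained with 0.4% SRB, dye solubilized in 10 mM Tris base, A515 read. Reported as percent growth relative to untreated control.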"}, "[5]": {"tested_on": "SF-539", "assay": "Growth inhibition of human SF539 cells at 10 uM after 48 hrs by sulforhodamine B assay", "details": "SF-539, 48 h, read-out: GI", "in_short": "as §1"}, "[6]": {"tested_on": "U-251", "assay": "Growth inhibition of human U251 cells at 10 uM after 48 hrs by sulforhodamine B assay", "details": "U-251, 48 h, read-out: GI", "in_short": "as §2"}, "[7]": {"tested_on": "IGROV-1", "assay": "Growth inhibition of human IGROV1 cells at 10 uM after 48 hrs by sulforhodamine B assay", "details": "IGROV-1, 48 h, read-out: GI", "in_short": "as §1"}, "[8]": {"tested_on": "NCI/ADR-RES", "assay": "Growth inhibition of human NCI/ADR-RES cells at 10 uM after 48 hrs by sulforhodamine B assay", "details": "read-out: GI", "in_short": "as §1"}, "[9]": {"tested_on": "SN12C", "assay": "Growth inhibition of human SN12C cells at 10 uM after 48 hrs by sulforhodamine B assay", "details": "read-out: GI", "in_short": "as §2"}, "[10]": {"tested_on": "DU-145", "assay": "Growth inhibition of human DU145 cells at 10 uM after 48 hrs by sulforhodamine B assay", "details": "DU-145, 48 h, read-out: GI", "in_short": "as §1"}, "[11]": {"tested_on": "MCF7", "assay": "Growth inhibition of human MCF7 cells at 10 uM after 48 hrs by sulforhodamine B assay", "details": "MCF7, 48 h, read-out: GI", "in_short": "as §1"}, "[12]": {"tested_on": "BT-549", "assay": "Growth inhibition of human BT549 cells at 10 uM after 48 hrs by sulforhodamine B assay", "details": "BT-549, 48 h, read-out: GI", "in_short": "as §1"}, "[13]": {"tested_on": "CCRF-CEM", "assay": "Cytotoxicity against human CCRF-CEM cells after 48 hrs by sulforhodamine B assay", "in_short": "(§3)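 NCI 60-panel screen. Cells were grown in RPMI 1640 with 5% FBS and L-glutamine and plated at 5000–40,000 cells/well according to doubling time. They were preincubated 24 h at 37 °C, 5% CO2, then exposed 48 h to five 10-fold dilutions. Adherent cells were fixed with cold TCA, final 10%; suspension cells were fixed after settling. Cells were stained with 0.4% SRB and read at 515 nm. Tz/C/Ti growth curves gave GI50, TGI and LC50.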"}, "[14]": {"tested_on": "HL-60(TB)", "assay": "Cytotoxicity against human HL-60(TB) cells after 48 hrs by sulforhodamine B assay", "details": "HL-60, 48 h", "in_short": "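NCI 60-panel five-dose assay. Cells are grown in RPMI 1640 with 5% FBS and L-glutamine. They are plated at 5000–40,000 cells/well according to doubling time and pre-incubated 24 h at 37 °C, 5% CO2. DMSO-stock compound is added at five 10-fold or ½-log dilutions for 48 h. Settled suspension cells are fixed, then SRB-stained and read at 515 nm. Percent growth is computed from time-zero, control and treated absorbances, and LC50 is taken where protein falls 50% below the starting level.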"}, "[15]": {"tested_on": "MOLT-4", "assay": "Cytotoxicity against human MOLT4 cells after 48 hrs by sulforhodamine B assay", "details": "MOLT-4, 48 h", "in_short": "as §3"}, "[16]": {"tested_on": "A549", "assay": "Cytotoxicity against human A549 cells after 48 hrs by sulforhodamine B assay", "details": "A549, 48 h", "in_short": "as §3"}, "[17]": {"tested_on": "EKVX", "assay": "Cytotoxicity against human EKVX cells after 48 hrs by sulforhodamine B assay", "in_short": "as §3"}, "[18]": {"tested_on": "HOP-92", "assay": "Cytotoxicity against human HOP92 cells after 48 hrs by sulforhodamine B assay", "details": "HOP-92, 48 h", "in_short": "as §3"}, "[19]": {"tested_on": "NCI-H226", "assay": "Cytotoxicity against human NCI-H226 cells after 48 hrs by sulforhodamine B assay", "details": "NCI-H226, 48 h", "in_short": "as §3"}, "[20]": {"tested_on": "NCI-H23", "assay": "Cytotoxicity against human NCI-H23 cells after 48 hrs by sulforhodamine B assay", "details": "NCI-H23, 48 h", "in_short": "as §3"}, "[21]": {"tested_on": "SF-268", "assay": "Cytotoxicity against human SF268 cells after 48 hrs by sulforhodamine B assay", "details": "SF-268, 48 h", "in_short": "as §3"}, "[22]": {"tested_on": "SF-295", "assay": "Cytotoxicity against human SF295 cells after 48 hrs by sulforhodamine B assay", "details": "SF-295, 48 h", "in_short": "as §3"}, "[23]": {"tested_on": "SNB-19", "assay": "Cytotoxicity against human SNB19 cells after 48 hrs by sulforhodamine B assay", "details": "SNB-19, 48 h", "in_short": "as §3"}, "[24]": {"tested_on": "Malme-3M", "assay": "Cytotoxicity against human MALME-3M cells after 48 hrs by sulforhodamine B assay", "in_short": "as §3"}, "[25]": {"tested_on": "OVCAR-3", "assay": "Cytotoxicity against human OVCAR3 cells after 48 hrs by sulforhodamine B assay", "details": "OVCAR-3, 48 h", "in_short": "as §3"}, "[26]": {"tested_on": "SK-OV-3", "assay": "Cytotoxicity against human SKOV3 cells after 48 hrs by sulforhodamine B assay", "details": "SK-OV-3, 48 h", "in_short": "as §3"}, "[27]": {"tested_on": "RXF 393", "assay": "Cytotoxicity against human RXF393 cells after 48 hrs by sulforhodamine B assay", "details": "RXF 393, 48 h", "in_short": "as §3"}, "[28]": {"details": "read-out: LC50 (the source's name)"}}}
{"compound": "O=C(CCc1nnc(-c2ccc(Cl)cc2Cl)o1)c1nc2ccccc2[nH]1", "values": [{"measurement": "inhibition of growth at 10 µM", "setting": "[1]", "value": 16.3, "unit": "%"}, {"measurement": "inhibition of growth at 10 µM", "setting": "[2]", "value": 50.2, "unit": "%"}, {"measurement": "inhibition of growth at 10 µM", "setting": "[3]", "value": 34.1, "unit": "%"}, {"measurement": "inhibition of growth at 10 µM", "setting": "[4]", "value": 64.2, "unit": "%"}, {"measurement": "inhibition of growth at 10 µM", "setting": "[5]", "value": 4.76, "unit": "%"}, {"measurement": "inhibition of growth at 10 µM", "setting": "[6]", "value": 47.5, "unit": "%"}, {"measurement": "inhibition of growth at 10 µM", "setting": "[7]", "value": 42.4, "unit": "%"}, {"measurement": "inhibition of growth at 10 µM", "setting": "[8]", "value": 36.7, "unit": "%"}, {"measurement": "inhibition of growth at 10 µM", "setting": "[9]", "value": 38.8, "unit": "%"}, {"measurement": "inhibition of growth at 10 µM", "setting": "[10]", "value": 17.8, "unit": "%"}, {"measurement": "inhibition of growth at 10 µM", "setting": "[11]", "value": 55.3, "unit": "%"}, {"measurement": "inhibition of growth at 10 µM", "setting": "[12]", "value": 43.6, "unit": "%"}, {"measurement": "GI50", "setting": "[13]", "value": 4.86, "unit": "µM"}, {"measurement": "TGI", "setting": "[13]", "value": 66, "unit": "µM"}, {"measurement": "CC50", "setting": "[13]; [28]", "value": 100, "unit": "µM"}, {"measurement": "GI50", "setting": "[14]", "value": 2.23, "unit": "µM"}, {"measurement": "TGI", "setting": "[14]", "value": 19.3, "unit": "µM"}, {"measurement": "CC50", "setting": "[14]; [28]", "value": 100, "unit": "µM"}, {"measurement": "GI50", "setting": "[15]", "value": 4.07, "unit": "µM"}, {"measurement": "TGI", "setting": "[15]", "value": 25.8, "unit": "µM"}, {"measurement": "CC50", "setting": "[15]; [28]", "value": 100, "unit": "µM"}, {"measurement": "GI50", "setting": "[16]", "value": 10.4, "unit": "µM"}, {"measurement": "TGI", "setting": "[16]", "value": 100, "unit": "µM"}, {"measurement": "CC50", "setting": "[16]; [28]", "value": 100, "unit": "µM"}, {"measurement": "GI50", "setting": "[17]", "value": 5.48, "unit": "µM"}, {"measurement": "TGI", "setting": "[17]", "value": 100, "unit": "µM"}, {"measurement": "CC50", "setting": "[17]; [28]", "value": 100, "unit": "µM"}, {"measurement": "GI50", "setting": "[18]", "value": 1.77, "unit": "µM"}, {"measurement": "TGI", "setting": "[18]", "value": 15.8, "unit": "µM"}, {"measurement": "CC50", "setting": "[18]; [28]", "value": 100, "unit": "µM"}, {"measurement": "GI50", "setting": "[19]", "value": 6.66, "unit": "µM"}, {"measurement": "TGI", "setting": "[19]", "value": 31.2, "unit": "µM"}, {"measurement": "CC50", "setting": "[19]; [28]", "value": 100, "unit": "µM"}, {"measurement": "GI50", "setting": "[20]", "value": 3.23, "unit": "µM"}, {"measurement": "TGI", "setting": "[20]", "value": 63.2, "unit": "µM"}, {"measurement": "CC50", "setting": "[20]; [28]", "value": 100, "unit": "µM"}, {"measurement": "GI50", "setting": "[21]", "value": 7.3, "unit": "µM"}, {"measurement": "TGI", "setting": "[21]", "value": 46.6, "unit": "µM"}, {"measurement": "CC50", "setting": "[21]; [28]", "value": 100, "unit": "µM"}, {"measurement": "GI50", "setting": "[22]", "value": 5.98, "unit": "µM"}, {"measurement": "TGI", "setting": "[22]", "value": 42.9, "unit": "µM"}, {"measurement": "CC50", "setting": "[22]; [28]", "value": 100, "unit": "µM"}, {"measurement": "GI50", "setting": "[23]", "value": 17.4, "unit": "µM"}, {"measurement": "TGI", "setting": "[23]", "value": 100, "unit": "µM"}, {"measurement": "CC50", "setting": "[23]; [28]", "value": 100, "unit": "µM"}, {"measurement": "GI50", "setting": "[24]", "value": 13, "unit": "µM"}, {"measurement": "TGI", "setting": "[24]", "value": 52.6, "unit": "µM"}, {"measurement": "CC50", "setting": "[24]; [28]", "value": 100, "unit": "µM"}, {"measurement": "GI50", "setting": "[25]", "value": 5.63, "unit": "µM"}, {"measurement": "TGI", "setting": "[25]", "value": 24.8, "unit": "µM"}, {"measurement": "CC50", "setting": "[25]; [28]", "value": 90.7, "unit": "µM"}, {"measurement": "GI50", "setting": "[26]", "value": 4.6, "unit": "µM"}, {"measurement": "TGI", "setting": "[26]", "value": 30.5, "unit": "µM"}, {"measurement": "CC50", "setting": "[26]; [28]", "value": 100, "unit": "µM"}, {"measurement": "GI50", "setting": "[27]", "value": 4.3, "unit": "µM"}, {"measurement": "TGI", "setting": "[27]", "value": 49.7, "unit": "µM"}, {"measurement": "CC50", "setting": "[27]; [28]", "value": 100, "unit": "µM"}]}
